Results of several laboratories.
Lines come from different studies, so protocols differ.
Organism: Mycobacterium tuberculosis
Read-out: microbial growth

SMILES | assay | test system | setting | MIC
O=C(CNS(=O)(=O)c1ccc([N+](=O)[O-])cc1[N+](=O)[O-])N1CCN(C(c2ccc(F)cc2)c2ccc(F)cc2)CC1 |  | ATCC27294 H37RV |  | 25 µg/mL
C[C@H]1COC2(CCN(c3nc(=O)c4cc(C(F)(F)F)cc([N+](=O)[O-])c4s3)CC2)O1 | resazurin | H37RV |  | < 0.39 µM
CO[C@H]1/C=C/O[C@@]2(C)Oc3c(C)c(O)c4c(O)c(c(/C=N/N5CCN(C)CC5)c(O)c4c3C2=O)NC(=O)/C(C)=C\C=C\[C@H](C)[C@H](O)[C@@H](C)[C@@H](O)[C@@H](C)[C@H](OC(C)=O)[C@@H]1C |  | W4 |  | 0.016 µM
O=C1C(=NNc2nc(-c3ccccc3)cs2)C(N=Cc2ccc([N+](=O)[O-])cc2)=NN1c1ccccc1 | resazurin | H37RV |  | 25 µg/mL
Cc1c(Cc2ccccc2Cl)c(=O)n2c([nH]c3ccccc32)c1C#N | broth dilution | H37RV |  | > 128 µg/mL
CO[C@H]1/C=C/O[C@@]2(C)Oc3c(C)c(O)c4c(O)c(c(/C=N/N5CCN(C)CC5)c(O)c4c3C2=O)NC(=O)/C(C)=C\C=C\[C@H](C)[C@H](O)[C@@H](C)[C@@H](O)[C@@H](C)[C@H](OC(C)=O)[C@@H]1C | broth dilution |  |  | 0.4 µg/mL
O=C1C(=NNc2nc(-c3ccccc3)cs2)C(N=Cc2ccccc2)=NN1c1ccccc1 | resazurin | H37RV |  | 6.25 µg/mL
CNC(=O)c1cc(Oc2ccc(NC(=O)Nc3ccc(Cl)c(C(F)(F)F)c3)cc2)ccn1 |  | H37RV |  | 25 µM
CCCCCCCCCCC[C@@H](C[C@@H]1OC(=O)[C@H]1CCCCCC)OC(=O)[C@H](CC(C)C)NC=O | resazurin | H37RA |  | 24 µg/mL
C[C@H]1O[C@H](O[C@H]2CC[C@H](n3ccc(NC(=O)c4ccc(NC(=O)[C@@](C)(N)CO)cc4)nc3=O)O[C@@H]2C)[C@H](O)[C@@H](O)[C@@H]1N(C)C |  | H37RA |  | 0.8 µM
O=C1C(Cl)=C(Cl)C(=O)c2ccccc21 |  | H37RV | 14 days | 10 µg/mL
CC(C)[C@H]1CO[C@]23CCN(Cc4ccccc4)C[C@H]2CCC(=O)N13 | resazurin | H37RV | 7 days | 5.73 µM
CCCC1CCC2(CC1)SC(C)C(=O)N2NC(=O)c1[nH]c2ccc(Cl)cc2c1-c1ccccc1 (stereo not drawn) |  | ATCC27294 H37RV |  | 1000 µM
COC(=O)c1cc(-c2cccc(NC(=O)Nc3cc(Cl)ccc3Cl)c2)on1 |  | ATCC27294 H37RV | 7 days | 2 µg/mL
CO[C@H]1/C=C/O[C@@]2(C)Oc3c(C)c(O)c4c(O)c(c(/C=N/N5CCN(C)CC5)c(O)c4c3C2=O)NC(=O)/C(C)=C\C=C\[C@H](C)[C@H](O)[C@@H](C)[C@@H](O)[C@@H](C)[C@H](OC(C)=O)[C@@H]1C |  | ATCC27294 H37RV | 8 days | 0.06 µg/mL
COC(=O)c1cc(-c2cccc(NC(=S)Nc3ccccc3)c2)on1 |  | ATCC27294 H37RV | 7 days | 2 µg/mL
C=C[C@@H](O)C#CC#C[C@@H](O)/C=C\CCCCCCC | resazurin | ATCC35801 ERDMAN | 7 days | 6 µg/mL
COC(=O)c1cc(-c2cccc(NC(=S)Nc3cccc(Br)c3)c2)on1 |  | ATCC27294 H37RV | 7 days | 8 µg/mL
Nc1ncnc2c1ncn2[C@@H]1O[C@H](COS(N)(=O)=O)[C@@H](O)[C@H]1O |  | H37RV |  | 0.16 µg/mL
COC(=O)c1cc(-c2cccc(NC(=S)Nc3ccc(OC)cc3)c2)on1 |  | ATCC27294 H37RV | 7 days | 2 µg/mL
C[C@@H](O)[C@H]1C(=O)N2C(C(=O)O)=C(SCCN=CN)C[C@H]12 | resazurin | H37RA | 14 days | 16 µg/mL

SMILES | assay | test system | setting | MIC
Cc1c(Cc2cccc(Cl)c2)c(=O)n2c([nH]c3ccccc32)c1C#N | broth dilution | H37RV |  | > 128 µg/mL
O=C(Nc1cccc(-c2cc(C(=O)O)no2)c1)Nc1ccc(Cl)c(Cl)c1 |  | ATCC27294 H37RV | 7 days | 64 µg/mL
Cc1ccc(C)n1-c1ccc(-c2nnc(-c3ccc(Br)cc3)[nH]2)cc1 | broth dilution | H37RV | 21 days | 2 µg/mL
O=[N+]([O-])c1cn2c(n1)OC[C@@H](OCc1ccc(N3CCCCC3)nc1)C2 |  | H37RV |  | 0.4 to 0.8 µg/mL
COC(=O)c1cc(-c2cccc(NC(=O)Nc3ccc(Cl)c(C(F)(F)F)c3)c2)on1 |  | ATCC27294 H37RV | 7 days | > 64 µg/mL
Cc1ccc2nc(C)c(C(=O)NCc3ccc(S(F)(F)(F)(F)F)cc3)n2c1 |  | H37RV | 5 days | 0.014 µM
O=C(CCNS(=O)(=O)c1ccc([N+](=O)[O-])cc1)N1CCN(C(c2ccc(F)cc2)c2ccc(F)cc2)CC1 |  | ATCC27294 H37RV |  | 25 µg/mL
CN[C@H](CC(C)C)C(=O)N[C@H]1C(=O)N[C@@H](CC(N)=O)C(=O)N[C@H]2C(=O)N[C@H]3C(=O)N[C@H](C(=O)N[C@H](C(=O)O)c4cc(O)cc(O)c4-c4cc3ccc4O)[C@H](O)c3ccc(c(Cl)c3)Oc3cc2cc(c3O[C@@H]2O[C@H](CO)[C@@H](O)[C@H](O)[C@H]2O[C@H]2C[C@](C)(N)[C@H](O)[C@H](C)O2)Oc2ccc(cc2Cl)[C@H]1O |  | H37RV | 14 days | 12.5 µg/mL
O=C1C(=NNc2nc(-c3ccccc3)cs2)C(N=Cc2ccc(O)c(O)c2)=NN1c1ccccc1 | resazurin | H37RV |  | 3.12 µg/mL
CC1CCC2(CC1)SCC(=O)N2NC(=O)c1[nH]c2ccc(Cl)cc2c1-c1ccccc1 (stereo not drawn) |  | ATCC27294 H37RV |  | 31 µM
N#Cc1cc(C(F)(F)F)cc2c(=O)nc(N3CCN(CC4CCOC4)CC3)sc12 (stereo not drawn) | resazurin | H37RV |  | 1.9 µM
CC(C)(C)C1CCC2(CC1)SCC(=O)N2NC(=O)c1[nH]c2ccc(Cl)cc2c1-c1ccccc1 (stereo not drawn) |  | ATCC27294 H37RV |  | 16 µM
[H]/N=C(/N)N[C@H]1[C@H](O)[C@@H](O)[C@H](O[C@@H]2O[C@@H](C)[C@](O)(C=O)[C@H]2O[C@@H]2O[C@@H](CO)[C@H](O)[C@@H](O)[C@@H]2NC)[C@@H](N/C(N)=N\[H])[C@@H]1O | resazurin | H37RV |  | 6.25 µg/mL
CCC1CCC2(CC1)SCC(=O)N2NC(=O)c1[nH]c2ccc(Cl)cc2c1-c1ccccc1 (stereo not drawn) |  | ATCC27294 H37RV |  | 250 µM
COc1nc2ccc(Br)cc2cc1[C@@H](c1ccccc1)[C@@](O)(CCN(C)C)c1cccc2ccccc12 | resazurin | H37RV | 14 days | 0.51 µM
CC[C@@H](CO)NCCN[C@@H](CC)CO |  | ATCC27294 H37RV | 7 days | 1 µg/mL
Cc1ccc(C)n1-c1ccc(-c2nnc(-c3ccccc3Cl)[nH]2)cc1 | broth dilution | H37RV | 21 days | 8 µg/mL
CC1=NN(CNc2ccccn2)C(=O)C1=NNn1c(-c2ccccc2)nc2ccccc2c1=O | resazurin | H37RV |  | 110 µM
Cc1ccc(C)n1-c1ccc(-c2nnc(-c3ccccc3[N+](=O)[O-])[nH]2)cc1 | broth dilution | H37RV | 21 days | 16 µg/mL
CCOC(=O)c1nnn(-c2cccc(NC(=O)Nc3ccc(Cl)c(Cl)c3)c2)c1C |  | ATCC27294 H37RV | 7 days | 16 µg/mL
CO[C@H]1/C=C/O[C@@]2(C)Oc3c(C)c(O)c4c(O)c(c(/C=N/N5CCN(C)CC5)c(O)c4c3C2=O)NC(=O)/C(C)=C\C=C\[C@H](C)[C@H](O)[C@@H](C)[C@@H](O)[C@@H](C)[C@H](OC(C)=O)[C@@H]1C |  | H37RV |  | 0.85 µg/mL
